Assay results collected from several papers.
Compare with care: the assays were run in different laboratories.

| SMILES | target or system | assay | system | setting | measurement | result |
| --- | --- | --- | --- | --- | --- | --- |
| O=C(NC(=S)Nc1nccs1)c1ccco1 | Leishmania tropica | parasite growth, resazurin |  | promastigote | IC50 | 12.4 µM |
| Nc1ccc(/C=C/C(=O)NCc2cc3cc(-c4ccc(C(=O)N5CCC(F)(F)CC5)cc4)cc(-c4ccc(F)cc4)c3o2)cn1 | PANC-1 | cell growth or viability, CCK-8 |  | 72 h | IC50 | > 20 µM |
| COc1ccc(Cc2[nH]/c(=N/C(=O)C34CC5CC(CC(C5)C3)C4)n(C)c2-c2ccc(OC(=O)c3ccccc3)c(OC)c2)cc1 | Hepatitis B virus | viral replication, inhibitor | HePAD38 |  | IC50 | 9.82 µM |
| C=CC(=O)NC1CCN(c2ncc3ncnc(Nc4ccc(Oc5ccc6c(c5)ncn6C)c(C)c4)c3n2)CC1 | NUGC-4 | cell growth or viability |  |  | EC50 | 0.0144 µM |
| N#Cc1c(-c2ccc(OCc3ccccc3)cc2)c(C(N)=S)c(N)n(N)c1=O | Saccharomyces cerevisiae | microbial growth, well diffusion | ATCC9763 | 500 µg/mL | inhibition zone | 17 mm |
| O=C(NC(=S)Nc1ccccc1O)c1ccco1 | Leishmania tropica | parasite growth, resazurin |  | promastigote | IC50 | 4.19 µM |
| N#Cc1c(-c2ccc(OCc3ccccc3)cc2)c(C(N)=O)c(N)n(N)c1=O | Saccharomyces cerevisiae | microbial growth, well diffusion | ATCC9763 | 500 µg/mL | inhibition zone | 16 mm |
| Nc1ccc(/C=C/C(=O)N2CCc3c(oc4c(-c5ccc(F)cc5)cc(-c5ccc(C(=O)N6CCOCC6)nn5)cc34)C2)cn1 | PANC-1 | cell growth or viability, CCK-8 |  | 72 h | IC50 | > 20 µM |
| Cc1c(C(N)=S)c(N)n(N)c(=O)c1C#N | Saccharomyces cerevisiae | microbial growth, well diffusion | ATCC9763 | 500 µg/mL | inhibition zone | 18 mm |
| O=C(NC(=S)Nc1cccc(O)c1)c1cccs1 | Leishmania tropica | parasite growth, resazurin |  | promastigote | IC50 | 0.48 µM |
| CN(C)c1ccc(-c2c(C(N)=O)c(N)n(N)c(=O)c2C#N)cc1 | Saccharomyces cerevisiae | microbial growth, well diffusion | ATCC9763 | 500 µg/mL | inhibition zone | 13 mm |
| Cc1c(C(=O)O)ccc2c3n(nc12)[C@@H]1[C@H](C3)N(CC2CC2)[C@@]2(C(=O)Nc3cc(Cl)ccc32)[C@H]1c1cccc(Cl)c1F | NUGC-4 | cell growth or viability, resazurin |  |  | IC50 | 0.012 µM |
